Usually IC50 stands for the midpoint of a concentration-inhibition curve. The Cmax is the maximum level reached in the sampled fluid or tissue. As a reminder, the Tmax is the time at which the peak concentration occurs. Broadly, the half-life is the time in which the quantity being followed falls by half.

The record followed here is PMC7032090 (Asian Journal of Pharmaceutical Sciences, 2019).

For data set [1], the system named is Caco-2 cells. In words: In vitro cytotoxicity. In kind it is cell-based. The note with it: for IC50: Homo sapiens, Caco-2, 48 h, read-out: IC50 Caco-2; for IC50 in Caco-2 cells, fold greater than 5-FU: MTT, 48 h. The method in brief:
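Caco-2 cells seeded at 5 × 10^3 per well and grown 24 h. Cells were exposed to a concentration gradient of test compound for 48 h. Medium was replaced with 20% MTT medium for 4 h at 37 °C, then formazan was dissolved in DMSO for 15 min. Absorbance was read at 490 nm and IC50 calculated.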

A further data set in a line: In vivo pharmacokinetics. More on the design: species or system Sprague-Dawley rats. The note with it: 8 mg/kg. A digest of the protocol: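 Male Sprague-Dawley rats (200–220 g), 5 per group. Oral dosing was 20 mg/kg 5-FU equivalent; one group received 5-FU iv at 8 mg/kg for absolute bioavailability. Plasma was collected at set times. Samples were precipitated with methanol plus internal standard, dried under nitrogen at 37 °C and reconstituted in methanol:water 15:85. Prodrug and 5-FU were measured together by UPLC-MS/MS (C18, water/acetonitrile gradient, MRM).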

Another data set has as its system Kunming mice. The data set can be described thus: In vivo safety evaluation. The note with it: 40 mg/kg intragastrically, 7 d continuous. A digest of the protocol:
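Male Kunming mice (18–22 g), nine in 3 groups, received PBS, 5-FU or test compound intragastrically at 40 mg/kg for 7 consecutive days. Duodenum, jejunum, ileum and colon (plus major organs) were fixed in 10% formalin, then embedded, dewaxed, stained and examined microscopically.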

Data set [2] is described as follows: Chemical stability in different pH hydrochloride and phosphate buffers at 37 °C. Type of data set: physicochemical. The note with it: for half-life at 80 µg/ml: hydrochloride or phosphate buffer (PBS); for T1/2: pH 6.8, 37 °C, 80 µg/ml. The method in brief:
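Test compound at 80 µg/ml in pH 1.2, 6.8 or 7.4 solution, shaken at 37 °C. Samples were taken at 0, 0.083, 0.25, 0.5, 1, 2, 4, 8, 12, 24 and 48 h. Each sample was centrifuged at 13 000 rpm for 10 min and quantified by HPLC.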

Data set [3] can be described thus: Enzymatic stability in rat intestinal homogenates. Type of data set: in vitro ADME. The following applies: Sprague-Dawley, intestinal homogenate. A digest of the protocol: (§1)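 Matrices from Sprague-Dawley rats: plasma from orbital blood stored at −80 °C, and liver or intestine washed in saline, homogenised on ice at 1:3 tissue:saline, with cold-centrifuged supernatant used. Test compound at 80 µg/ml, shaken at 37 °C, sampled 0–48 h. Samples were quenched with methanol (1:3), vortexed 2 min and centrifuged 13 000 rpm for 10 min. Supernatant was analysed by HPLC.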

A short description of data set [4]: Enzymatic stability in rat hepatic homogenates. Type of data set: in vitro ADME. The following applies: Sprague-Dawley, liver homogenate. The method in brief:
as §1

Data set [5] can be described thus: Enzymatic stability in rat plasma. In kind it is in vitro ADME. The following applies: Sprague-Dawley. The method in brief:
as §1

A short description of data set [6]: In situ single-pass intestinal perfusion study. Type of data set: in vivo, Sprague-Dawley (SD) rats. The following applies: for absorption rate constant (Ka), fold higher than 5-FU / apparent permeability coefficient (Papp), fold higher than 5-FU: colon, 0.5 mM, rat. A digest of the protocol: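 Sprague-Dawley rats (220–240 g) were anaesthetised with 20% urethane, and ileum and colon segments were cannulated. Segments were pre-perfused with blank MES buffer for 20 min, then with test compound at 0.5 mM in MES buffer. Inlet and outlet perfusate were collected and weighed at set times. Samples were methanol-precipitated (1:3) and analysed by HPLC. Ka and Papp were derived from concentrations, volumes, segment radius and length, and flow rate.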

The test system of data set [7] is Caco-2 cells. The data set can be described thus: Caco-2 cell uptake study. The following applies: for Uptake in untreated cells (without butyric acid induction): cells without induction vs butyric acid-treated; for Caco-2 uptake, fold higher than 5-FU: drug concentration 1 mM, uptake time 10 min, butyric acid-induced cells. Type of data set: cell-based. The method in brief:
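Caco-2 cells seeded in 24-well plates at 1 × 10^4 per well and grown 15 d. Medium was switched to butyric acid-containing medium on day 7 to induce MCT1. Uptake ran at 37 °C at set times and concentrations, with or without inhibitor at 2.5 mM. Cells were washed three times with cold PBS, collected in water and sonicated. Drug was measured by UPLC-MS/MS and normalised to BCA protein.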

For a further data set, the system named is Caco-2 monolayer. In words: Caco-2 cell permeability. Type of data set: in vitro ADME. The following applies: AP → BL transport. The method in brief: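 Caco-2 cells seeded on Transwell inserts at 1 × 10^4 per well. After the first week, medium contained butyric acid up to 21 d, and monolayers with TEER above 300 Ω cm2 were used. Monolayers were washed with 37 °C HBSS and equilibrated for 30 min. Drug was added apically with HBSS basolaterally. BL was sampled with replacement at 5–120 min, with or without inhibitor (2.5 mM). Samples were analysed by UPLC-MS/MS and Papp calculated.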

The mark [8] stands for this setting: male, Sprague-Dawley, rat, plasma, iv.

In the case of `O=c1[nH]cc(F)c(=O)[nH]1` [5-FU, 5-Fluorouracil], the IC50 with Caco-2 cells [1] was found to be 77.8 ± 1.11 µM. The Fabs in “In vivo pharmacokinetics” (i.v., rat (reference)) was found to be 100%. Besides, in “In vivo pharmacokinetics” (setting [8]), the Cmax is 11200 ng/mL, the Tmax is 4.8 min and the half-life is 0.29 ± 0.06 h. Besides, in the data set with Kunming mice, the “Intestinal histology (duodenum, jejunum, ileum, colon; H&E)” value was “inflammatory cell infiltration occurred in the duodenum, jejunum and ileum tissues”; the “Systemic histology (heart, liver, spleen, lung, kidney; H&E)” value is recorded as “the liver cells were wrinkled, the nuclei were pyknotic”.

Consider `O=C(O)CCCCC(=O)OCn1cc(F)c(=O)[nH]c1=O` [HDA-5-FU, Hexanedioic acid mono-(5-fluoro-2,4-dioxo-3,4-dihydro-2H-pyrimidin-1-ylmethyl) ester], for which the half-life at 80 µg/ml in data set [2] (pH 1.2) was 38.3 ± 0.1 h; in [2] (pH 7.4) it was 143 ± 36.8 h; in [3], 3.4 ± 0.2 h; in data set [4], 9.7 ± 3 h; in data set [5], 19.7 ± 5.1 h. Further, the T1/2 entry in [2] is “No hydrolysis”. Also, the “absorption rate constant (Ka), fold higher than 5-FU” value in data set [6] stood at 1.1 fold. Further, the “apparent permeability coefficient (Papp), fold higher than 5-FU” value in data set [6] came to 1.1 fold. Further, the “Ka and Papp values on co-incubating with quercetin (MCT1 inhibitor)” value in [6] (in situ perfusion with quercetin) is “significantly decreased”. Besides, the IC50 with Caco-2 cells [1] turned out to be 500.8 ± 1.32 µM. Moreover, in the data set on Caco-2 cells [1], the “IC50 in Caco-2 cells, fold greater than 5-FU” value amounted to 6.4 fold. Besides, in the data set with Caco-2 cells [7], the “Uptake in untreated cells (without butyric acid induction)” value is “significantly decreased”. For the same compound, in the data set with Caco-2 cells [7], the “Caco-2 uptake, fold higher than 5-FU” value was 2.2 fold. Moreover, the “membrane permeability AP → BL, fold greater than 5-FU” value in the data set on Caco-2 monolayer came to 8.5 fold.

Consider `O=C(O)CCCCCCC(=O)OCn1cc(F)c(=O)[nH]c1=O` [OA-5-FU, octanedioic acid mono-(5-fluoro-2,4-dioxo-3,4-dihydro-2H-pyrimidin-1-ylmethyl) ester], for which the half-life at 80 µg/ml in data set [2] (pH 1.2) was 36.8 ± 2.3 h; in data set [2] (pH 7.4), 152 ± 13.1 h; in data set [3], 1.2 ± 0.1 h; in [4], < 0.25 h; in data set [5], 15.3 ± 1.1 h. Also, in data set [2], the T1/2 entry is “No hydrolysis”. Moreover, the “absorption rate constant (Ka), fold higher than 5-FU” value in data set [6] stood at 3.8 fold. Further, the “apparent permeability coefficient (Papp), fold higher than 5-FU” value in data set [6] turned out to be 3.3 fold. Besides, the IC50 in the data set with Caco-2 cells [1] was 317.7 ± 1.1 µM. In the data set on Caco-2 cells [1], the “IC50 in Caco-2 cells, fold greater than 5-FU” value turned out to be 4.1 fold. Further, in the data set on Caco-2 cells [7], the “Uptake in untreated cells (without butyric acid induction)” value is “significantly decreased”. For the same compound, the “Caco-2 uptake, fold higher than 5-FU” value in the data set with Caco-2 cells [7] is on record as 5.5 fold. Also, the “membrane permeability AP → BL, fold greater than 5-FU” value with Caco-2 monolayer came to 13.1 fold. Further, the “Intestinal histology (duodenum, jejunum, ileum, colon; H&E)” value in the data set on Kunming mice is recorded as “No significant toxicity”.
